Assay results as given in ChEMBL document CHEMBL1687843, “Detection of NDM-1-producing Klebsiella pneumoniae in Kenya” (2011).
In brackets after ≈: the same amount, converted by molar mass. Activity calls are given as the source filed them. No cut-off for these calls is given here.

Experiments:
Klebsiella pneumoniae [1] = assay: Antibacterial activity against carbapenem-resistant Klebsiella pneumoniae isolate 1 expressing beta-lactamase NDM-1 obtained from urine of patient by Etest; type: functional; conditions: for MIC: isolate 1, Urine
Outline: (§1)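 Etest strips on Mueller-Hinton agar at 37°C give the MIC against each clinical isolate; susceptibility is interpreted per CLSI guidelines.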

Klebsiella pneumoniae [2] = assay: Antibacterial activity against carbapenem-resistant Klebsiella pneumoniae isolate 4 expressing beta-lactamase NDM-1 obtained from urine of patient by liquid microdilution method; type: functional; conditions: for MIC: isolate 4, Urine
Outline: (§2)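 Liquid broth microdilution at 37°C gives the MIC against each clinical isolate; results are interpreted per CLSI guidelines.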

Klebsiella pneumoniae [3] = assay: Antibacterial activity against carbapenem-resistant Klebsiella pneumoniae isolate 3 expressing beta-lactamase NDM-1 obtained from urine of patient by liquid microdilution method; type: functional; conditions: for MIC: isolate 3, Urine; outline: as §2
Klebsiella pneumoniae [4] = assay: Antibacterial activity against carbapenem-resistant Klebsiella pneumoniae isolate 4 expressing beta-lactamase NDM-1 obtained from urine of patient by Etest; type: functional; conditions: for MIC: isolate 4, Urine; outline: as §1
Klebsiella pneumoniae [5] = assay: Antibacterial activity against carbapenem-resistant Klebsiella pneumoniae isolate 1 expressing beta-lactamase NDM-1 obtained from urine of patient by liquid microdilution method; type: functional; conditions: for MIC: isolate 1, Urine; outline: as §2
Klebsiella pneumoniae [6] = assay: Antibacterial activity against carbapenem-resistant Klebsiella pneumoniae isolate 5 expressing beta-lactamase NDM-1 obtained from urine of patient by Etest; type: functional; conditions: for MIC: isolate 5, Urine; outline: as §1
Klebsiella pneumoniae [7] = assay: Antibacterial activity against carbapenem-resistant Klebsiella pneumoniae isolate 7 expressing beta-lactamase NDM-1 obtained from urine of patient by liquid microdilution method; type: functional; conditions: for MIC: isolate 7, Urine; outline: as §2
Klebsiella pneumoniae [8] = assay: Antibacterial activity against carbapenem-resistant Klebsiella pneumoniae isolate 6 expressing beta-lactamase NDM-1 obtained from urethral pus of patient by liquid microdilution method; conditions: for MIC: isolate 6, Urethral pus
Klebsiella pneumoniae [9] = assay: Antibacterial activity against carbapenem-resistant Klebsiella pneumoniae isolate 6 expressing beta-lactamase NDM-1 obtained from urethral pus of patient by Etest; conditions: for MIC: isolate 6, Urethral pus
Klebsiella pneumoniae [10] = assay: Antibacterial activity against carbapenem-resistant Klebsiella pneumoniae isolate 2 expressing beta-lactamase NDM-1 obtained from urine of patient by Etest; type: functional; conditions: for MIC: isolate 2, Urine; outline: as §1
Klebsiella pneumoniae [11] = assay: Antibacterial activity against carbapenem-resistant Klebsiella pneumoniae isolate 5 expressing beta-lactamase NDM-1 obtained from urine of patient by liquid microdilution method; type: functional; conditions: for MIC: isolate 5, Urine; outline: as §2
Klebsiella pneumoniae [12] = assay: Antibacterial activity against carbapenem-resistant Klebsiella pneumoniae isolate 3 expressing beta-lactamase NDM-1 obtained from urine of patient by Etest; type: functional; conditions: for MIC: isolate 3, Urine; outline: as §1
Klebsiella pneumoniae [13] = assay: Antibacterial activity against carbapenem-resistant Klebsiella pneumoniae isolate 2 expressing beta-lactamase NDM-1 obtained from urine of patient by liquid microdilution method; type: functional; conditions: for MIC: isolate 2, Urine; outline: as §2
Klebsiella pneumoniae [14] = assay: Antibacterial activity against carbapenem-resistant Klebsiella pneumoniae isolate 7 expressing beta-lactamase NDM-1 obtained from urine of patient by Etest; type: functional; conditions: for MIC: isolate 7, Urine; outline: as §1
Escherichia coli [15] = assay: Antimicrobial activity against Escherichia coli J53 harboring Klebsiella pneumoniae Kp7 beta-lactamase NDM-1; type: functional
Outline: (§3)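 Strains: azide-resistant E. coli J53 recipient and its transconjugant. The transconjugant came from conjugation with K. pneumoniae Kp7 donor, selected on ceftazidime (30 µg/ml) plus azide (100 µg/ml). MICs were by Etest on Mueller-Hinton agar and by liquid microdilution at 37°C, interpreted per CLSI.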

Escherichia coli [16] = assay: Antimicrobial activity against Escherichia coli J53; type: functional; outline: as §3

| SMILES | Activity (Klebsiella pneumoniae [1]) | Activity (Klebsiella pneumoniae [2]) | Activity (Klebsiella pneumoniae [3]) | Activity (Klebsiella pneumoniae [4]) | MIC (Klebsiella pneumoniae [1]) [µg/mL] | MIC (Klebsiella pneumoniae [2]) [µg/mL] | MIC (Klebsiella pneumoniae [3]) [µg/mL] | MIC (Klebsiella pneumoniae [4]) [µg/mL] | MIC (Escherichia coli [15]) [µg/mL] | MIC (Escherichia coli [16]) [µg/mL] | MIC (Klebsiella pneumoniae [5]) [µg/mL] | MIC (Klebsiella pneumoniae [6]) [µg/mL] | MIC (Klebsiella pneumoniae [7]) [µg/mL] | MIC (Klebsiella pneumoniae [8]) [µg/mL] | MIC (Klebsiella pneumoniae [9]) [µg/mL] | MIC (Klebsiella pneumoniae [10]) [µg/mL] | MIC (Klebsiella pneumoniae [11]) [µg/mL] | MIC (Klebsiella pneumoniae [12]) [µg/mL] | MIC (Klebsiella pneumoniae [13]) [µg/mL] | MIC (Klebsiella pneumoniae [14]) [µg/mL] | further results |
| --- | --- | --- | --- | --- | --- | --- | --- | --- | --- | --- | --- | --- | --- | --- | --- | --- | --- | --- | --- | --- | --- |
| C[C@@H]1O[C@@H]1P(=O)(O)O | inactive | inactive | inactive | inactive | – | – | – | – | – | – | – | – | – | – | – | – | – | – | – | – | Activity (Klebsiella pneumoniae [5]): inactive; Activity (Klebsiella pneumoniae [6]): inactive; Activity (Klebsiella pneumoniae [7]): inactive; Activity (Klebsiella pneumoniae [8]): inactive; Activity (Klebsiella pneumoniae [9]): inactive; Activity (Klebsiella pneumoniae [10]): inactive; Activity (Klebsiella pneumoniae [11]): inactive; Activity (Klebsiella pneumoniae [12]): inactive; Activity (Klebsiella pneumoniae [13]): inactive; Activity (Klebsiella pneumoniae [14]): inactive |
| O=C(N[C@H](CO)[C@H](O)c1ccc([N+](=O)[O-])cc1)C(Cl)Cl | inactive | inactive | inactive | inactive | – | – | – | – | – | – | – | – | – | – | – | – | – | – | – | – | Activity (Klebsiella pneumoniae [5]): inactive; Activity (Klebsiella pneumoniae [6]): inactive; Activity (Klebsiella pneumoniae [7]): inactive; Activity (Klebsiella pneumoniae [8]): inactive; Activity (Klebsiella pneumoniae [9]): inactive; Activity (Klebsiella pneumoniae [10]): inactive; Activity (Klebsiella pneumoniae [11]): inactive; Activity (Klebsiella pneumoniae [12]): inactive; Activity (Klebsiella pneumoniae [13]): inactive; Activity (Klebsiella pneumoniae [14]): inactive |
| O=C1CN(/N=C/c2ccc([N+](=O)[O-])o2)C(=O)N1 | inactive | inactive | inactive | inactive | – | – | – | – | – | – | – | – | – | – | – | – | – | – | – | – | Activity (Klebsiella pneumoniae [5]): inactive; Activity (Klebsiella pneumoniae [6]): inactive; Activity (Klebsiella pneumoniae [7]): inactive; Activity (Klebsiella pneumoniae [8]): inactive; Activity (Klebsiella pneumoniae [9]): inactive; Activity (Klebsiella pneumoniae [10]): inactive; Activity (Klebsiella pneumoniae [11]): inactive; Activity (Klebsiella pneumoniae [12]): inactive; Activity (Klebsiella pneumoniae [13]): inactive; Activity (Klebsiella pneumoniae [14]): inactive |
| C[C@@H](O)[C@H]1C(=O)N2C(C(=O)O)=C(S[C@@H]3CN[C@H](CNS(N)(=O)=O)C3)[C@H](C)[C@H]12 [DORIPENEM] | – | – | – | – | > 32 | > 32 | > 32 | > 32 | 1.5 (≈ 3.57 µM) | 0.12 (≈ 0.285 µM) | > 32 | > 32 | > 32 | > 32 | > 32 | > 32 | > 32 | > 32 | > 32 | > 32 | – |
| C[C@@H](O)[C@H]1C(=O)N2C(C(=O)O)=C(S[C@@H]3CN[C@H](C(=O)Nc4cccc(C(=O)O)c4)C3)[C@H](C)[C@H]12 [ERTAPENEM] | – | – | – | – | > 32 | > 32 | > 32 | > 32 | 1.5 (≈ 3.15 µM) | 0.12 (≈ 0.252 µM) | > 32 | > 32 | > 32 | > 32 | > 32 | > 32 | > 32 | > 32 | > 32 | > 32 | – |
| C[C@@H](O)[C@H]1C(=O)N2C(C(=O)O)=C(SCCNC=N)C[C@H]12 [IMIPENEM ANHYDROUS] | – | – | – | – | > 32 | > 32 | > 32 | > 32 | 4 (≈ 13.4 µM) | 0.12 (≈ 0.401 µM) | > 32 | > 32 | > 32 | > 32 | > 32 | > 32 | > 32 | > 32 | > 32 | > 32 | – |
| C[C@@H](O)[C@H]1C(=O)N2C(C(=O)O)=C(S[C@@H]3CN[C@H](C(=O)N(C)C)C3)[C@H](C)[C@H]12 [MEROPENEM] | – | – | – | – | > 32 | > 32 | > 32 | > 32 | 1.5 (≈ 3.91 µM) | 0.12 (≈ 0.313 µM) | > 32 | > 32 | > 32 | > 32 | > 32 | > 32 | > 32 | > 32 | > 32 | > 32 | – |
| CO[C@H]1/C=C/O[C@@]2(C)Oc3c(C)c(O)c4c(O)c(c(/C=N/N5CCN(C)CC5)c(O)c4c3C2=O)NC(=O)/C(C)=C\C=C\[C@H](C)[C@H](O)[C@@H](C)[C@@H](O)[C@@H](C)[C@H](OC(C)=O)[C@@H]1C [RIFAMPIN] | – | – | – | – | > 32 | > 32 | > 32 | > 32 | – | – | > 32 | > 32 | > 32 | > 32 | > 32 | > 32 | > 32 | > 32 | > 32 | > 32 | – |
| CN(C)c1cc(NC(=O)CNC(C)(C)C)c(O)c2c1C[C@H]1C[C@H]3[C@H](N(C)C)C(O)=C(C(N)=O)C(=O)[C@@]3(O)C(O)=C1C2=O [TIGECYCLINE] | – | – | – | – | 0.5 (≈ 0.854 µM) | – | – | 0.5 (≈ 0.854 µM) | – | – | – | 0.5 (≈ 0.854 µM) | – | – | 0.5 (≈ 0.854 µM) | 0.5 (≈ 0.854 µM) | – | 0.5 (≈ 0.854 µM) | – | 0.5 (≈ 0.854 µM) | – |
